We go through 38 variants from the RNAGym collection of RNA variant scans (doi:10.1126/science.aae0568).

Fewer inactive variants are shown than the library holds. A value given as a limit tells only on which side of the number the result lay.

B1: tRNA (parent)
chain: GUUCCGUUGGCGUAAUGGUAACGCGUCUCCCUCCUAAGGAGAAGACUGCGGGUUCGAGUCCCGUACGGAACG

Variants of B1 are the subject of this data set. In words: yeast fitness relative to wild type (ratio to wild type); higher = fitter; tRNA-Arg(CCU), competitive growth, 37 C, YPD. The gist of the method:
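Variants of the tRNA-Arg(CCU) gene were chemically synthesised with a 3% per-site mutation rate across 69 sites and placed at the native genomic locus in Saccharomyces cerevisiae. Six parallel replicates of the pooled strains were competed in YPD at 37°C for 24 hours, and gene amplicons from the start and end populations were read by 100-nucleotide paired-end sequencing. Darwinian fitness relative to wild type was derived from changes in genotype frequencies. Genotypes required ≥ 100 starting reads, and estimates < 0.5 were set to 0.5.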
GUUCCGUUGGCGUAUUGGUAACGCGUCUCCCUCCUAAGGAGAAGAAUGCGGGAUCGAGUCCCGUACGGGACG [A15U C46A U53A A69G]: the yeast fitness is at most 0.5.
The value for GUUCCGUUGGCGUAAUGGUAACGCGUCUCCCUCCUAAGGAGAUGACUGCGGGUUCAAGUCCCAUACGGAACG [A43U G56A G63A] was 0.773; that for GUUACAUUGGCGUAAUGGUAACGCGUCUCCCUCCUAAGGAGAAGACUGCGGGUUCGAGUCCCGUUCGGAACG [C4A G6A A65U] was 0.539; that for GUUCGGUUGGCGUAAUGGUAACGCGUCUCCCUCCUAAGGAGAAGACUGCGGGUUCGACUCCCGUACGGAACG [C5G G58C] was 0.859.
The value for GUCCCGUUGGCGUAAUGGUAACGCGUCUCCCUCUUAAGGAGAAGACUGCGGGCUCGAGUCCCGUACGGAACG [U3C C34U U53C] was at most 0.5.
With GUUCCGUUGGCGUAAUGGUAAAGCGUCUCCCUGCUAAGGAGAAGACUGCGGGUUCGAGUACCGUAGGGAACG [C22A C33G C60A C66G], the yeast fitness was at most 0.5.
The value for GUUCCGUUGGCGUAAUGGUCACGCGUUUCCCUCCUAAGGAGAAGUCUGCGGGUUCGAGUCCCGUACGGAACG [A20C C27U A45U] was 0.636; that for GUUCUGUUGGCGUAAUGGUAACGCGUCUCCCUCCUAAGGAGAAGACUGCAGGUUCGAGUCCCGUACGGAACG [C5U G50A] was 0.888.
Consider GUUUCGUUGGCGUAAUGGUAACGCGUCUCCCUACUAAGGAGAAGACUGUGGGUGCGAGUCCCGUACGGAACG [C4U C33A C49U U54G], for which the yeast fitness is at most 0.5.
For GUUCCGUUGGCGUAAUGAUAACGCGUCUCCCUCCUACGGAGCAGACUGCGGGUUUGAGUCCCGUACGGAACG [G18A A37C A42C C55U], the yeast fitness is at most 0.5.
As to GUUCCGUUGGCGUAAUGGUAACGCGUCUCCCUCCUAAGCAGAAGACUGCGCGUUCGAGUCCCGUGCGGAACG [G39C G51C A65G], the yeast fitness was at most 0.5.
Take GGUCCGUUGGCGUAAUGGUAACGUGUCUCCCUCCUAAGGAGAAGACUGCGGGUUCGAGUCCCGUACCGAACG [U2G C24U G67C]: the yeast fitness was found to be 0.681.
For the variant GUCCGGUUGGCGUAAUAGUAACGCGUCUCCCUCCUAAGGCGAAGACUGCGGGUUCGAGCCCCGUACGGAACG [U3C C5G G17A A40C U59C], the yeast fitness was at most 0.5.
Consider GUUCCGUUGGCGUAAUGGUAACGCGUCUCCCUGUUAAGGAGAAGACUGCGGGUUCGAGUCCCGUACGAAACG [C33G C34U G68A], for which the yeast fitness worked out at 0.582.
For GUUCCGUUGGCGAAAUGGUAACGCGUCACCCUCCUAAGGAGAAGACGGCGGGUUCGAGUCCUGUUCGGAACG [U13A U28A U47G C62U A65U], the yeast fitness was at most 0.5.
In the case of GUUCCGUUGGCGUAAUGGUAACCCGUCUCCCUCCUAAGGAGAAGACUGCGGGUUCGAGUCCCGUACGGUACG [G23C A69U], the yeast fitness was found to be 0.737.
For GUUCAGUUGGCGUAAUGGUGACGCGCCUCCCUCCUAAGGCGAAGACUGCGGGUUCGAGUCCCGUACGGAACG [C5A A20G U26C A40C], the yeast fitness was at most 0.5.
Take GUUCCGUUGGUGUAAUGGUAACGCGUCUCCCUCUUAAGGAGAAGACUGCGGGUUCGAGUCCCGUACGGAACG [C11U C34U]: the yeast fitness is 0.714.
The same measure for GUUCCGUUGGCGUAAUGGUAAUGCGUCUCCCUCCUAAGGAGAAGACUACGGGUUCAAGUUCCGUACGGAACG [C22U G48A G56A C60U]: at most 0.5; for GUUCCGUUGGCGUAAUGGUAACGCGUCUCCCUCCUAAGGAGAAGACUGCCGGCUUGAGUCCCGUACGGAACG [G50C U53C C55U]: 0.528.
Consider GUUCCGUUGGCGUAUUGGUAACGCGUCUCCCUCCUGUGGAGAAGACUGCGGGUUCGAGUCCCGUUCGGAACG [A15U A36G A37U A65U], for which the yeast fitness was at most 0.5.
The same measure for GUUCCGUUGGCGUAAUGGUAACGCGUCUGCCAUCUAAGGAGAAGACUGCGGGUUCGAGUCCCGUACGGAACG [C29G U32A C33U]: at most 0.5; for GGUCAGUUGGCGUAAUGGUAACGCGUCUCCCUCCUAAGGAGAUGACUGCGGGUUCGAGUCCCGUACGGAACG [U2G C5A A43U]: 0.68; for GCUCCGUUGGCCUAAUGGUAACGCGUCUCCCUCCUAAGGAGAAGACUGUGGGUUCGAGUCCCGUGCGGAACG [U2C G12C C49U A65G]: at most 0.5.
Regarding GUUCCGUUGGCGUAAUGGUAACGCGUCUCUCUCCUAAGGAGAAGACUGCGGGUUCGAGUCGCGUACGGACCG [C30U C61G A70C], the yeast fitness is at most 0.5.
Take GUUCCGUUGGCGUAAUGGUAACGAGUCUCCCUCCUCAGGAGAAGACUCCGGCUUCGAGUCCCGUACGGAACG [C24A A36C G48C G52C]: the yeast fitness is at most 0.5.
For the variant GUUCCGUUGGCGUAAUGGUAACGCGUCUCCCUCCUAAGGAGAAGUCUGUGGGUUCGAGUCGCGUACGGAACG [A45U C49U C61G], the yeast fitness amounted to 0.582.
Turning to GUUCCGUUGACGUAAUGGUUACGCGUCUCCCUCCUAAGGAGAAGUCUGCGGGUUUGAGUCCCGUACGGACCG [G10A A20U A45U C55U A70C], the yeast fitness was 0.576.
With GUUCCGUUGGCGUAAUGGUAACGAGUGUGCCUCCUAAGGAGAAGACUGCGGCUUCGAGUCCCGUACGGAACG [C24A C27G C29G G52C], the yeast fitness was 0.996.
On to GUUCCAUUGGCGUAAUGGUAACGCGCCUCCCUCCUAAGGAGAAGACUGCGGGUUCGAGUCCCGUACGGUACG [G6A U26C A69U], for which the yeast fitness amounted to 0.664.
The same measure for GUUCCGUUGGCGUGAUGGUAACGCGUCUCCCUCCUAAGGAGAAGACUCCAGGUUCGAGUCCCGUACGGAACG [A14G G48C G50A]: 0.546; for GUUCCGUUGGCGUAAUGGUAACGCGUCUCCCUCCUUAGGAGUAGACUGUGGGUUCGAGUCCCGUACGGCACG [A36U A42U C49U A69C]: at most 0.5.
With GUUCCGAUGGCGUAAUGGUCACGCGUCUCCCUCCUAAGGAGAAGACUGCGGGUUCGAGUCCCGUACGCAACG [U7A A20C G68C], the yeast fitness was found to be 0.539.
For GUUCCGUUGGCGUAAUGGUAACGCGUCUCCGUCCUAAGGAGAAGACUGCGGGUUCGAGUCCCGUAAGGAACG [C31G C66A], the yeast fitness was determined as 0.702.
The same measure for GUUCGGUUGGCGUAAUGGCAACGCGUCUCCCUCCUAAGGAGAAGACUGCGGGUUCGAGUCCCGUACCGAACG [C5G U19C G67C]: 0.682; for GUUCCGUUGACGUAAUGGUAACGCGUCUCCCUCCUAAGGAGAAGACUGCGGGUUCGAGUCCCGUACGGCCCG [G10A A69C A70C]: at most 0.5; for GUUCCGUUGGCGUAAUGGUGACGCGUCUCCCCCCUAAGGAGAAGACUGCGGGUUCGGGUCCCGUACGGAACG [A20G U32C A57G]: 0.724.
Take GUUCCGUUGGCGUAAUGGUAACGCGUCUCCUUCCUAAGGAGAAGACUGCGGGUUCGAGUCCCGUAUAGAACG [C31U C66U G67A]: the yeast fitness is 0.596.
